This series has as its system MS2 coat protein. The experiment in a line: apparent Kd, MS2 coat protein; higher = weaker binding; RNA-MaP array; tryptophan 2.4 mM where present. The method in brief:
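Green signal was scaled to red-channel RNA signal and control-cluster median Fmax, and the apparent Kd was taken as the median of filtered per-cluster binding-curve fits. The binding series used SNAP-549-labelled MS2 coat protein from 0.7 or 1.5 nM, doubling to 3 µM, on designs transcribed by stalled E. coli RNA polymerase on Illumina sequencing-chip clusters. Each series ran without and then with constant ligand in 100 mM Tris-HCl pH 7.5, 80 mM KCl, 4 mM MgCl2, BSA, DTT, yeast tRNA and Tween-20.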

Where [1] appears, read: designed as: OFF switch for tryptophan, no ligand.
Setting [2] is: ligand present: tryptophan, designed as: OFF switch for tryptophan.
Where [3] appears, read: designed as: ON switch for tryptophan, no ligand.
Setting [4] is: ligand present: tryptophan, designed as: ON switch for tryptophan.

The apparent Kd is the concentration giving half-maximal binding under the conditions of the assay. As to “AGUUUAGACACGGCCGCCACUCGUGACAGAUUUAGCAGUGGUCAACAUGAGGAUCACCCAUGUCUGAGGACCGGGUGUUGAGUUU”, the “apparent Kd” value was determined as 0.177 µM under setting [1] and 0.631 µM under setting [2].
As for “GGAUUCAACUCGGCCGCCACUGGUGAUCCUAAUGUACAUGAGGAUCACCCAUGUACAUGAGAAUACAGGACCGGGAGAUAAGCAA”, the “apparent Kd” value under setting [3] was determined as 0.0194 µM and the “apparent Kd” value under setting [4] amounted to 0.0139 µM.
Turning to “UACUUGCUGACGGCCGCCACUAGAACAUGAGGAUCACCCAUGUAAGUGGUUGGUUCAUGGGUGACUAGGACCGGGUCAGCAAGAU”, the “apparent Kd” value by setting is: under setting [1], 0.0323 µM; under setting [2], 0.0373 µM.
In the same order, the values of “CUCAUCCACGCGGCCGCCACUAUAUUGUGGUGUGAAUGUGUCGUAAUACAUGAGGAUCACCCAUGUAGGACCGGGCGUGGAUGAG” are 0.0201 µM and 0.0329 µM.
As to “GGGUGGUAGGCGGCCGCCACUGAUUUUCAUAUAUAUAUAACAUGAGGAUCACCCAUGUAGAUAUGCAGGACCGGGCCUGUUGUUU”, the “apparent Kd” value is, setting by setting: under setting [3], 0.0365 µM; under setting [4], 0.0304 µM.
In the same order, the values of “ACCUCAUAGGCGGCCGCCACUGUAAUGACUACGUCAAACAUGAGGAUCACCCAUGUAGUCAAUCACAGGACCGGGUCAUGGGUAG” are 0.0391 µM and 0.0239 µM.
Consider “UCCUGCAGAGCGGCCGCCACUGUGUUGCGUGAGGAUGACCCAACAUGAGGAUCACCCAUGUUGUUUAGGACCGGGCUUGCCUCGA”, for which the “apparent Kd” value reads like this: under setting [1], 0.0134 µM; under setting [2], 0.0123 µM.
As for “AAAUUAUAGGCGGCCGCCACUAGAGUUAGGCUUAUGUACUGGGUAACAUGAGGAUCACCCAUGUAUAGGACCGGGCCAUAAUAAA”, the “apparent Kd” value runs as follows: under setting [3], 0.0535 µM; under setting [4], 0.0526 µM.
For “CCGCACAUGAGGAUCACCCAUGUCCGGGUUCGAGGACCGGUACGGCCGCCACUCGGACAUGUGCGCCCUUCAUGCACUGUAUAAA”, the “apparent Kd” value by setting is: under setting [3], 0.129 µM; under setting [4], 0.0609 µM.
The matching figures for “AUAAUAAUACAUGAGGAUCACCCAUGUAUGCGAGGACCGGUACGGCCGCCACUCGACCUCAUGCAUACAUGAGGAUCACCCAUGU”: 0.0325 µM and 0.062 µM.
“UAUAUAUAUCACGAACUGUGGUGUAUGUCCCGAGGACCGGUACGGCCGCCACUCGCGUGGUUCCACAUGAGGAUCACCCAUGUUG”: the “apparent Kd” value was found to be 0.0189 µM under setting [1] and 0.0227 µM under setting [2].
For “GCUAGGUCAUCGGCCGCCACUAACGACGGUUCCAACAUGAGGAUCACCCAUGUGCCACAUGCGCAUAGGACCGGGAUGACCUAGC”, the “apparent Kd” value by setting is: under setting [3], 0.033 µM; under setting [4], 0.021 µM.
With “UGAUACCAGUCGGCCGCCACUAUGCUAGAUACUAGCAAUAAAGGGCGACAUGAGGAUCACCCAUGUAGGACCGGGACUGGUAUCU”, the “apparent Kd” value is 0.0112 µM under setting [1] and 0.0148 µM under setting [2].
For the sequence “GCAUCCUAGUCGGCCGCCACUGGUACGAACACCUUCACCCGUGUGCACAUGAGGAUCACCCAUGUCAGGACCGGGACUAGGAUGC”, the “apparent Kd” value turned out to be 0.00936 µM under setting [3] and 0.00966 µM under setting [4].
“AGCCGCGUUCUUUCUUUCUUUCUAGCGGCACGAGGACCGGUACGGCCGCCACUCGCCCACAUGAGGAUCACCCAUGUAGUGGGUG”: the “apparent Kd” value under setting [1] stood at 0.0188 µM and the “apparent Kd” value under setting [2] turned out to be 0.0806 µM.
The matching figures for “UUAUAAGUACCGGUCCUCAGAUCCUCAUGACGAGGACCGGUACGGCCGCCACUCGAAACAUGAGGAUCACCCAUGUAAUAAUACC”: 0.0375 µM and 0.0291 µM.
The matching figures for “AAACAUGAGGAUCACCCAUGUAUACUUAGACGAGGACCGGUACGGCCGCCACUCGAACUUCAAGAUUUGGCGGAAAAUGUAUGUA”: 0.0113 µM and 0.0129 µM.
In the same order, the values of “ACAUGAGGAUCACCCAUGUGAAGCAGGGUACGAGGACCGGUACGGCCGCCACUCGAGCAUUAUACCGAGUGAAUGGCAACGAUGU” are 0.0157 µM and 0.017 µM.
On to “CCUCAAUAGACGGCCGCCACUGAAACAUGCGGAUACAUGAGGAUCACCCAUGUGGGUGUGUUACGCAGGACCGGGUCAAGACCCG”, for which the “apparent Kd” value is 0.345 µM under setting [3] and 0.48 µM under setting [4].

Source of the values: the EternaBench riboswitch data.
